Nine compounds from ChEMBL document CHEMBL1275242, “Antifungal susceptibility profile of human-pathogenic species of Lichtheimia” (2010) can be followed below.

Each structure is given as a SMILES string. Converted amounts (≈) assume the structure as drawn. Numbered stars: 1 amine (or outer) side, 2 acyl side, 3 side chain; on linkers, the order of the positions; unused ones are H or OH. Bridge positions count the residues as written; N and C are the ends. Square brackets hold non-standard residues; d marks the D form. Peptide text beside a SMILES is read from it. * marks the point of attachment. hTyr(3S-OH,4S-OH,3'-OSO3H) = N[C@H](C(=O)O)[C@H](O)[C@@H](O)c1ccc(O)c(OS(=O)(=O)O)c1; pTerphenylCO(4''-OnC5H11) = CCCCCOc1ccc(-c2ccc(-c3ccc(C(=O)*)cc3)cc2)cc1; Orn(4R-OH,5R-OH) = O=C([C@H](C[C@@H](O)[C@@H](O)N[*:3])N[*:1])[*:2]; hTyr(3S-OH,4S-OH) = N[C@H](C(=O)O)[C@H](O)[C@@H](O)c1ccc(O)cc1; Pro(3S-OH,4S-Me) = C[C@H]1CN[C@H](C(=O)O)[C@H]1O; X1 = CCCCCOc1ccc(-c2cc(-c3ccc(C(=O)*)cc3)no2)cc1; Gln(3R-OH) = NC(=O)C[C@@H](O)[C@H](N)C(=O)O; Hyp = O=C(O)[C@@H]1C[C@@H](O)CN1

What all share (format): functional
For assay [1], the system named is Lichtheimia corymbifera. Put plainly: Antifungal activity against Lichtheimia corymbifera clinical isolate after 48 hrs by EUCAST method. In short, it runs like this:
(§1)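 EUCAST broth microdilution, with spore inoculum counted in a hematocytometer. Final drug concentrations were 16 to 0.03 or 8 to 0.015 mg/liter depending on agent. Plates were incubated at 35°C in humid air and read visually with a mirror at 24 and 48 h. Endpoint was complete visual growth inhibition, except for echinocandins, where it was MEC (altered hyphal morphology versus growth control). Aspergillus QC strains were included.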

The nature of assay [2]: Antifungal activity against Lichtheimia ramosa clinical isolate after 48 hrs by EUCAST method. In outline: as §1
The subject of assay [3] is Lichtheimia corymbifera. In words: Antifungal activity against Lichtheimia corymbifera clinical isolate after 24 hrs by EUCAST method. In outline: as §1
Assay [4] in a line: Antifungal activity against Lichtheimia ornata clinical isolate after 48 hrs by EUCAST method. In short, it runs like this:
as §1

Assay [5] in a line: Antifungal activity against Lichtheimia ornata clinical isolate after 24 hrs by EUCAST method. In outline: as §1
A short description of assay [6]: Antifungal activity against Lichtheimia ramosa clinical isolate after 24 hrs by EUCAST method. In outline:
as §1

Broadly, the MIC is the least concentration at which growth counts as inhibited. Regarding `CCCCCOc1ccc(-c2ccc(-c3ccc(C(=O)N[C@H]4C[C@@H](O)[C@@H](O)NC(=O)[C@@H]5[C@@H](O)[C@@H](C)CN5C(=O)[C@H]([C@@H](C)O)NC(=O)[C@H]([C@H](O)[C@@H](O)c5ccc(O)cc5)NC(=O)[C@@H]5C[C@@H](O)CN5C(=O)[C@H]([C@@H](C)O)NC4=O)cc3)cc2)cc1` [ANIDULAFUNGIN] ({pTerphenylCO(4''-OnC5H11)}-[Orn(4R-OH,5R-OH)]T[Hyp][hTyr(3S-OH,4S-OH)]T[Pro(3S-OH,4S-Me)]; lactam 1-C), the minimum inhibitory concentration (MIC) was found to be 10.8 mg/L (≈ 9.48 µM) in the assay on Lichtheimia corymbifera [1]; 5.15 mg/L (≈ 4.52 µM) in assay [2]; 1.99 mg/L (≈ 1.75 µM) against Lichtheimia corymbifera [3]; 32 mg/L (≈ 28.1 µM) in assay [4]; 4 mg/L (≈ 3.51 µM) in assay [5]; 3.58 mg/L (≈ 3.14 µM) in assay [6].

Consider `C[C@@H]1[C@H](O)[C@@H](C)/C=C/C=C/C=C/C=C/C=C/C=C/C=C/[C@H](O[C@@H]2O[C@H](C)[C@@H](O)[C@H](N)[C@@H]2O)C[C@@H]2O[C@](O)(C[C@@H](O)C[C@@H](O)[C@H](O)CC[C@@H](O)C[C@@H](O)CC(=O)O[C@H]1C)C[C@H](O)[C@H]2C(=O)O` [AMPHOTERICIN B], for which the MIC with Lichtheimia corymbifera [1] came out at 0.14 mg/L (≈ 0.152 µM); in assay [2], 0.14 mg/L (≈ 0.152 µM); against Lichtheimia corymbifera [3], 0.07 mg/L (≈ 0.0758 µM); in assay [4], 0.12 mg/L (≈ 0.13 µM); in assay [5] it was 0.12 mg/L (≈ 0.13 µM); in assay [6], 0.08 mg/L (≈ 0.0866 µM).

On to `CCCCCOc1ccc(-c2cc(-c3ccc(C(=O)N[C@H]4C[C@@H](O)[C@@H](O)NC(=O)[C@@H]5[C@@H](O)[C@@H](C)CN5C(=O)[C@H]([C@H](O)CC(N)=O)NC(=O)[C@H]([C@H](O)[C@@H](O)c5ccc(O)c(OS(=O)(=O)O)c5)NC(=O)[C@@H]5C[C@@H](O)CN5C(=O)[C@H]([C@@H](C)O)NC4=O)cc3)no2)cc1` [MICAFUNGIN] (X1-[Orn(4R-OH,5R-OH)]T[Hyp][hTyr(3S-OH,4S-OH,3'-OSO3H)][Gln(3R-OH)][Pro(3S-OH,4S-Me)]; lactam 1-C), for which the MIC in the assay on Lichtheimia corymbifera [1] was found to be 12.6 mg/L (≈ 9.95 µM); in assay [2], 21.4 mg/L (≈ 16.8 µM); with Lichtheimia corymbifera [3], 8.92 mg/L (≈ 7.02 µM); in assay [4] it was 32 mg/L (≈ 25.2 µM); in assay [5], 32 mg/L (≈ 25.2 µM); in assay [6] it was 6.85 mg/L (≈ 5.39 µM).

For `C[C@@H](c1nc(-c2ccc(C#N)cc2)cs1)[C@](O)(Cn1cncn1)c1ccc(F)cc1F` [RAVUCONAZOLE], the MIC against Lichtheimia corymbifera [1] is 1.86 mg/L (≈ 4.25 µM); in assay [2], 3.42 mg/L (≈ 7.82 µM); against Lichtheimia corymbifera [3], 1.34 mg/L (≈ 3.06 µM); in assay [4], 2 mg/L (≈ 4.57 µM); in assay [5], 1 mg/L (≈ 2.29 µM); in assay [6], 1.44 mg/L (≈ 3.29 µM).

Take `CN(C/C=C/C#CC(C)(C)C)Cc1cccc2ccccc12` [TERBINAFINE]: the MIC in the assay with Lichtheimia corymbifera [1] came out at 0.75 mg/L (≈ 2.57 µM); in assay [2] it was 1 mg/L (≈ 3.43 µM); in the assay with Lichtheimia corymbifera [3] it was 0.48 mg/L (≈ 1.65 µM); in assay [4], 0.5 mg/L (≈ 1.72 µM); in assay [5], 0.25 mg/L (≈ 0.858 µM); in assay [6], 0.56 mg/L (≈ 1.92 µM).

On to `CCC(C)n1ncn(-c2ccc(N3CCN(c4ccc(OCC5COC(Cn6cncn6)(c6ccc(Cl)cc6Cl)O5)cc4)CC3)cc2)c1=O` (centres undefined) [ITRACONAZOLE], for which the MIC was determined as 1.03 mg/L (≈ 1.46 µM) against Lichtheimia corymbifera [1]; 2.38 mg/L (≈ 3.37 µM) in assay [2]; 0.62 mg/L (≈ 0.879 µM) in the assay on Lichtheimia corymbifera [3]; 1 mg/L (≈ 1.42 µM) in assay [4]; 0.5 mg/L (≈ 0.709 µM) in assay [5]; 0.92 mg/L (≈ 1.3 µM) in assay [6].

Take `CC[C@@H]([C@H](C)O)n1ncn(-c2ccc(N3CCN(c4ccc(OC[C@@H]5CO[C@@](Cn6cncn6)(c6ccc(F)cc6F)C5)cc4)CC3)cc2)c1=O` [POSACONAZOLE]: the minimum inhibitory concentration (MIC) with Lichtheimia corymbifera [1] stood at 0.58 mg/L (≈ 0.828 µM); in assay [2], 0.69 mg/L (≈ 0.985 µM); with Lichtheimia corymbifera [3], 0.37 mg/L (≈ 0.528 µM); in assay [4], 0.25 mg/L (≈ 0.357 µM); in assay [5], 0.25 mg/L (≈ 0.357 µM); in assay [6], 0.32 mg/L (≈ 0.457 µM).

In the case of `CC[C@H](C)C[C@H](C)CCCCCCCCC(=O)N[C@H]1C[C@@H](O)[C@@H](NCCN)NC(=O)[C@@H]2[C@@H](O)CCN2C(=O)[C@H]([C@H](O)CCN)NC(=O)[C@H]([C@H](O)[C@@H](O)c2ccc(O)cc2)NC(=O)[C@@H]2C[C@@H](O)CN2C(=O)[C@H]([C@@H](C)O)NC1=O` [CASPOFUNGIN], the MIC came out at 10 mg/L (≈ 9.16 µM) against Lichtheimia corymbifera [1]; 21.4 mg/L (≈ 19.6 µM) in assay [2]; 9.27 mg/L (≈ 8.48 µM) in the assay with Lichtheimia corymbifera [3]; 32 mg/L (≈ 29.3 µM) in assay [4]; 32 mg/L (≈ 29.3 µM) in assay [5]; 11 mg/L (≈ 10.1 µM) in assay [6].

As to `C[C@@H](c1ncncc1F)[C@](O)(Cn1cncn1)c1ccc(F)cc1F` [VORICONAZOLE], the MIC was 11.5 mg/L (≈ 33 µM) in the assay with Lichtheimia corymbifera [1]; 15.1 mg/L (≈ 43.1 µM) in assay [2]; 11.1 mg/L (≈ 31.8 µM) in the assay with Lichtheimia corymbifera [3]; 16 mg/L (≈ 45.8 µM) in assay [4]; 16 mg/L (≈ 45.8 µM) in assay [5]; 12.6 mg/L (≈ 36 µM) in assay [6].
